Here are results for eleven molecules from ChEMBL document CHEMBL1146124, “Kinesin spindle protein (KSP) inhibitors. Part 3: synthesis and evaluation of phenolic 2,4-diaryl-2,5-dihydropyrroles with reduced hERG binding and employment of a phosphate prodrug strategy for aqueous solubility” (Bioorg Med Chem Lett, 2006).

The structures appear in SMILES notation. A value given as a limit tells only on which side of the number the result lay.

One may read the clearance as the rate of elimination divided by the concentration. A higher clearance goes with efficient removal. What is called half-life is the time needed for the level to fall by half in the phase considered. For orientation: EC50 means the concentration giving half of the maximal effect. A low value points to greater potency. One may read the IC50 as the concentration needed to halve the response being measured. The low end stands for inhibition by little substance, the high end for a need for much substance.

One data set relates to Rattus norvegicus. The experiment in a line: Ratio of AUC's for parent compound after prodrug dosing and parent compound dosing in rat at 1 mg/kg, iv. The note with it: in vivo. It counts as ADME, organism-based. Also on record: dose 1 mg/kg, route intravenous. In short, it runs like this: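 Prodrug and parent were each given intravenously in DMSO to rats at 1 mpk. The value is the AUC of parent after prodrug dosing divided by the AUC after direct parent dosing, expressed as a percentage.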

A short description of data set [1]: Plasma clearance in dog at 0.4 mg/kg, iv. Also on record: dose 0.4 mg/kg, route intravenous. Type of data set: ADME, organism-based, Canis lupus familiaris. In short, it runs like this: (§1)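 Given intravenously to dogs at 0.4 mpk, with DMSO as the vehicle.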
A short description of data set [2]: Plasma clearance in rat at 1 mg/kg, iv. It counts as ADME, organism-based. Also on record: dose 1 mg/kg, route intravenous. The essentials:
(§2)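 Given intravenously to rats at 1 mpk, with DMSO as the vehicle.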

Data set [3] is described as follows: Half life in dog at 0.4 mg/kg, iv. It counts as ADME, organism-based, Canis lupus familiaris. Further details: dose 0.4 mg/kg, route intravenous. The note with it: in vivo. The essentials: as §1
In another data set the test system is Canis familiaris. The experiment in a line: Ratio of AUC's for parent compound after prodrug dosing and parent compound dosing in dog at 0.4 mg/kg, iv. Type of data set: ADME, organism-based, Canis lupus familiaris. Further details: dose 0.4 mg/kg, route intravenous. The note with it: in vivo. In short, it runs like this:
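Prodrug and parent were each given intravenously in DMSO to dogs at 0.4 mpk. The value is the AUC of parent after prodrug dosing divided by the AUC after direct parent dosing, expressed as a percentage.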

The nature of data set [4]: Half life in rat at 1 mg/kg, iv. The note with it: in vivo. Also on record: dose 1 mg/kg, route intravenous. It counts as ADME, organism-based. The essentials: as §2
For the next data set, the system named is A2780. The experiment in a line: Mitotic arrest in A2780 cells. The note with it: Homo sapiens. Type of data set: functional, cell-based. The essentials:
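M-phase arrest read out by antibody-based detection of phosphonucleolin. Values are the average of at least two determinations, with standard deviations of 25–50%.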

Data set [5] addresses T1, Kinesin-like protein KIF11 (Homo sapiens, UniProt P52732).
T1 sequence (P52732 whole entry): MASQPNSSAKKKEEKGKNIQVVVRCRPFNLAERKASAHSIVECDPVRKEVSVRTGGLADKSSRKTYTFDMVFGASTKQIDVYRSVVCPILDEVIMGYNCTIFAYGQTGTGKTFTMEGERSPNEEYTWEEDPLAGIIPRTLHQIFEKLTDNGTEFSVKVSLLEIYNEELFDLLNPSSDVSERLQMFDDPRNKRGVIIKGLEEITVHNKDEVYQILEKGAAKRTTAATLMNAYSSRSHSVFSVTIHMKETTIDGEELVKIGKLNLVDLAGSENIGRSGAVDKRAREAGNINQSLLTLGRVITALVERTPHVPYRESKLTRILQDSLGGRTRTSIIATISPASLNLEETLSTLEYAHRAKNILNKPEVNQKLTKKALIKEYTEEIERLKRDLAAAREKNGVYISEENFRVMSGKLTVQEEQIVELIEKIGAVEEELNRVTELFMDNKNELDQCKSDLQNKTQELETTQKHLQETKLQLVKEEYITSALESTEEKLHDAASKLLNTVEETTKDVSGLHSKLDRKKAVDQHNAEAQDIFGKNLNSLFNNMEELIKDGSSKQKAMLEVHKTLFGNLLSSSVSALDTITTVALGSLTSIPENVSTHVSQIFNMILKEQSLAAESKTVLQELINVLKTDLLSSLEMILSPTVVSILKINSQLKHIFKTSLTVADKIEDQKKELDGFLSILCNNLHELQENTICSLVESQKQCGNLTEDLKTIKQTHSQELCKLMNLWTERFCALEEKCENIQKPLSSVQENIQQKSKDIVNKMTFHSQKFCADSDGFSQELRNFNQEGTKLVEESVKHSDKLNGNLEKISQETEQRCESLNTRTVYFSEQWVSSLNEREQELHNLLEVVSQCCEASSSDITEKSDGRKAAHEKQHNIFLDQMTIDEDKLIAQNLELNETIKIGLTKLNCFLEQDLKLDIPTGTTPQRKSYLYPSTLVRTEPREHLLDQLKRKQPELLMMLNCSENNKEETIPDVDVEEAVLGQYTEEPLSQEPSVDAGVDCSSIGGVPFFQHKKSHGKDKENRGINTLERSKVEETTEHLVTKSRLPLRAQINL
The experiment in a line: Inhibition of KSP by ATPase assay.

Data set [6] addresses Voltage-gated inwardly rectifying potassium channel KCNH2 (Homo sapiens, UniProt Q12809). Nature of the data set: Inhibitory activity against human hERG receptor expressed in HEK cells. For orientation: Block of hERG is tested as a sign of cardiac risk.

Sequence of Voltage-gated inwardly rectifying potassium channel KCNH2 (Q12809 whole entry): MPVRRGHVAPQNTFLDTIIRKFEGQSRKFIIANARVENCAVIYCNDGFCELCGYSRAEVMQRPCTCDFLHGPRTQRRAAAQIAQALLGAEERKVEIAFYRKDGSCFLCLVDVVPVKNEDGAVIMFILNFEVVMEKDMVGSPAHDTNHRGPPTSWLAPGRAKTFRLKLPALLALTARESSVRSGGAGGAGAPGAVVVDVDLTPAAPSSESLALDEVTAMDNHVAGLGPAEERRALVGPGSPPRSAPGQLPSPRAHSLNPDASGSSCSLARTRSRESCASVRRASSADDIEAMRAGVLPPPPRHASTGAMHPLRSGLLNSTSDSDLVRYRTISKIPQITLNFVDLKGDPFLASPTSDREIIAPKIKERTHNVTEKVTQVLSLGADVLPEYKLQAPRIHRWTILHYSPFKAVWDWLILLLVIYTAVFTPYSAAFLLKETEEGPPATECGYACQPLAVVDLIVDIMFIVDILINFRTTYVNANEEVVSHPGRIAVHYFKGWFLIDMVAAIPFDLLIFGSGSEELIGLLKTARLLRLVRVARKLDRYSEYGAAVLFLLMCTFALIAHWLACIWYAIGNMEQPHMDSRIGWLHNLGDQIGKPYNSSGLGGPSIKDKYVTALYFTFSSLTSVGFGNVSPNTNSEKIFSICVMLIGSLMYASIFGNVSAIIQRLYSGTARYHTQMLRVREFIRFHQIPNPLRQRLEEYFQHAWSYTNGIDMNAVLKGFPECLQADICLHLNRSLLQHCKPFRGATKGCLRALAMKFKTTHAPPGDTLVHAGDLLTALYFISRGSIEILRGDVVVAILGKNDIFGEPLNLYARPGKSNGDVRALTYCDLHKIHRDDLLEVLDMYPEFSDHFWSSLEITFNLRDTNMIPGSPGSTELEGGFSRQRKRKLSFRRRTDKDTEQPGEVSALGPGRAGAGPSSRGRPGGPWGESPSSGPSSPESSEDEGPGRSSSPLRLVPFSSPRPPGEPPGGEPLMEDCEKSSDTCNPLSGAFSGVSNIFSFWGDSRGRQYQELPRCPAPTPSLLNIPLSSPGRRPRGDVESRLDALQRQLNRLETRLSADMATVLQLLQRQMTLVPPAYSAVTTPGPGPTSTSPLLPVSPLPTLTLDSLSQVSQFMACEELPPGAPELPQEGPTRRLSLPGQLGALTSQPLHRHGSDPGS

Turning to `CC(C)(C)[C@H](NC(=O)OCCO)C(=O)N1CC(c2cc(F)ccc2F)=C[C@H]1c1ccccc1`, the “Ratio AUC” value came to 57% with Rattus norvegicus and 38% with Canis familiaris. In addition, the results for the clearance in [1] and in [2] were 11 mL/min/kg and 68 mL/min/kg, respectively. Further, the half-life in data set [3] is 168 min; in [4], 18 min.
Turning to `CC(C)(C)[C@H](NC(=O)OCCOP(=O)(O)O)C(=O)N1CC(c2cc(F)ccc2F)=C[C@H]1c1ccccc1`, the half-life in [3] and in data set [4] was under 6 min in each case.
In turn, `N[C@H](C(=O)N1CC(c2cc(F)ccc2F)=C[C@H]1c1cccc(O)c1)C1CC1` gave an EC50 with A2780 of 3 nM. This molecule also registered an IC50 in data set [5] of 0.5 nM.
As to `CN(CCO)C(=O)N1CC(c2cc(F)ccc2F)=C[C@H]1c1cccc(O)c1`, the EC50 with A2780 came out at 9.1 nM. This molecule also came in with an IC50 in [5] of 4 nM.
`CC(C)(C)[C@H](O)C(=O)N1CC(c2cc(F)ccc2F)=C[C@H]1c1cccc(O)c1` yielded a concentration for a half-maximal effect (EC50) with A2780 of 2.6 nM. The molecule further returned a 50% inhibitory concentration (IC50) in data set [5] of 1.3 nM.
`CN(C)C(=O)N1CC(c2cc(F)ccc2F)=C[C@H]1c1cccc(OP(=O)(O)O)c1`: the values for the half-life in data set [3] and in data set [4] were 15 min and 9 min, respectively.
Regarding `O=C([C@@H](O)C1CC1)N1CC(c2cc(F)ccc2F)=C[C@H]1c1cccc(O)c1`, a half-maximal response in the data set on A2780 (EC50) required 3.1 nM. In [5], this molecule yielded an IC50 of 2.9 nM.
`CC(C)(C)C(=O)N1CC(c2cc(F)ccc2F)=C[C@H]1c1cccc(O)c1`: the 50% effective concentration (EC50) in the data set on A2780 amounted to 37 nM. Also, the figures for the IC50 in data set [5] and in [6] were 13 nM and 7800 nM, respectively.
Molecule `CC(C)[C@H](N)C(=O)N1CC(c2cc(F)ccc2F)=C[C@H]1c1cccc(O)c1` yielded an EC50 in the data set with A2780 of 3.3 nM. This molecule yielded an IC50 in data set [5] of 1.2 nM.
For `CN(C)C(=O)N1CC(c2cc(F)ccc2F)=C[C@H]1c1cccc(O)c1`, the figures for the clearance in data set [1] and in data set [2] were 13 mL/min/kg and 68 mL/min/kg, respectively. Also, in the data set on A2780, a half-maximal effect (EC50) was put at 22 nM. In addition, the figures for the half-life in data set [3] and in [4] were 90 min and 18 min, respectively. The IC50 in data set [5] is 7 nM.
In turn, `CN(C(=O)N1CC(c2cc(F)ccc2F)=CC1c1cccc(O)c1)C1CCNCC1` (racemic) showed an EC50 in the data set with A2780 of 8.5 nM. In [5], this molecule gave an IC50 of 5.5 nM.
